Converted amounts (≈) assume the structure as drawn.
Assays:
[1] = Water solubility, shake flask method, 0.1 M phosphate buffer pH 6.8; type: physicochemical; conditions: 37 °C, pH 6.8, aqueous buffer, thermodynamic from solid
[2] = Chemical antioxidant capacity, FRAP assay
[3] = system: HepG2; assay: Cytotoxicity, mitochondrial activity; type: cell-based; conditions: Homo sapiens, HepG2, 72 h, read-out: IC50 MTT
How it was run: (§1)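 Seeded at 20000 cells/well in DMEM and grown 24 h at 37 °C, 10% CO2. Medium was then replaced with serum-free medium holding test compound (25 mM DMSO stock) at various concentrations for 72 h, in triplicate; doxorubicin was the positive control. MTT (5 mg/mL stock in PBS) added for 2 h, formazan dissolved in DMSO, A570. IC50 derived from % surviving cells, reported as mean ± SD combined with SRB data.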

[4] = system: HT‐29; assay: Cytotoxicity, mitochondrial activity; type: cell-based; conditions: Homo sapiens, HT-29, 72 h, read-out: IC50 MTT
How it was run: as §1

[5] = system: Caco‐2; assay: Cytotoxicity, mitochondrial activity; type: cell-based; conditions: Homo sapiens, Caco-2, 72 h, read-out: IC50 MTT
How it was run: as §1

[6] = system: EA.hy926; assay: Cytotoxicity, mitochondrial activity; type: cell-based; conditions: Homo sapiens, EA.hy 926, 72 h, read-out: IC50 MTT
How it was run: as §1

[7] = system: HepG2; assay: Cell growth inhibition, protein content; type: cell-based; conditions: Homo sapiens, HepG2, 72 h, read-out: IC50 SRB
How it was run: (§2)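 Cell lines from ATCC, grown in DMEM+glutamax with 1% NEAA, 1% P/S and 10% FBS at 37 °C, 10% CO2. Seeded at 20000 cells/well for 24 h, then exposed to test compound (25 mM DMSO stock) for three days. Fixed with cold TCA for 1 h at 4 °C, stained 30 min with 0.4% SRB in 1% acetic acid, dissolved in 10 mM Tris, A490. Triplicate; IC50 given as mean ± SD combined with MTT data (n ≥ 3).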

[8] = system: HT‐29; assay: Cell growth inhibition, protein content; type: cell-based; conditions: Homo sapiens, HT-29, 72 h, read-out: IC50 SRB
How it was run: as §2

[9] = system: Caco‐2; assay: Cell growth inhibition, protein content; type: cell-based; conditions: Homo sapiens, Caco-2, 72 h, read-out: IC50 SRB
How it was run: as §2

[10] = system: EA.hy926; assay: Cell growth inhibition, protein content; type: cell-based; conditions: Homo sapiens, EA.hy 926, 72 h, read-out: IC50 SRB
How it was run: as §2

[11] = system: HepG2; assay: Intracellular ROS assay; type: cell-based; conditions: for change of intracellular ROS in words: HepG2, vs untreated control, 10 and 1 μM; for activity at 1 µM / activity at 10 µM: Homo sapiens, HepG2, read-out: Intracellular ROS, percentage compared to the untreated control cells (ROS/SRB)
How it was run: (§3)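 Cells seeded at 20000/well and grown 24 h at 37 °C, 10% CO2, then treated with test compound at 10 and 1 μM in serum-free medium. NAC and doxorubicin served as controls. After a PBS wash, cells were loaded with 20 μM DCFH-DA for 30 min, washed, and held 1 h in phenol red-free DMEM. Fluorescence read at ex 485/em 535 nm and normalized to SRB in the same well. Reported as % of untreated control, n ≥ 3, two-tailed t-test with unequal variances.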

[12] = system: HT‐29; assay: Intracellular ROS assay; type: cell-based; conditions: for activity at 1 µM / activity at 10 µM: Homo sapiens, HT-29, read-out: Intracellular ROS, percentage compared to the untreated control cells (ROS/SRB); for change of intracellular ROS in words: HT‐29, vs untreated control, 10 and 1 μM
How it was run: as §3

[13] = system: Caco‐2; assay: Intracellular ROS assay; type: cell-based; conditions: for activity at 1 µM / activity at 10 µM: Homo sapiens, Caco-2, read-out: Intracellular ROS, percentage compared to the untreated control cells (ROS/SRB); for change of intracellular ROS in words: Caco‐2, vs untreated control, 10 and 1 μM
How it was run: as §3

[14] = system: EA.hy926; assay: Intracellular ROS assay; type: cell-based; conditions: for activity at 1 µM / activity at 10 µM: Homo sapiens, EA.hy 926, read-out: Intracellular ROS, percentage compared to the untreated control cells (ROS/SRB)
How it was run: as §3

Compound	solubility at 90 min [1] [µM]	solubility at 24 h [1] [µM]	IC50 [7] [µM]	IC50 [9] [µM]	FRAP (Trolox equivalent per μM) [2] [Trolox equivalent per μM]	FRAP (curcumin equivalent per μM) [2]	IC50 [3] [µM]	IC50 [4] [µM]	IC50 [5] [µM]	IC50 [6] [µM]	IC50 [8] [µM]	IC50 [10] [µM]	activity at 1 µM [11] [%]	activity at 10 µM [11] [%]	activity at 1 µM [12] [%]	activity at 10 µM [12] [%]	activity at 1 µM [13] [%]	activity at 10 µM [13] [%]	activity at 1 µM [14] [%]	activity at 10 µM [14] [%]	also measured
COc1cc(/C=C/C(=O)/C=C(O)/C=C/c2cccnc2)ccc1O [3 a, (1E,4Z,6E)‐5‐Hydroxy‐1‐(4‐hydroxy‐3‐methoxyphenyl)‐7‐(pyridin‐3‐yl)hepta‐1,4,6‐triene‐3‐one]	8.1 ± 1.6 (≈ 2.62 µg/mL)	14.5 ± 1.1 (≈ 4.69 µg/mL)	16.8 ± 0.9	25 ± 1.8	0.42	0.40 curcumin equivalent per μM	14.1 ± 0.3	17.9 ± 0.1	14.6 ± 2	8.5 ± 0.4	20.9 ± 0.9	3.8	116 ± 12.8	82.3 ± 1.9	83.2 ± 3.2	89.9 ± 4.3	106 ± 8.4	120 ± 8.7	123 ± 9.5	95.5 ± 5.1	change of intracellular ROS in words [11]: significantly decreased ROS signal; change of intracellular ROS in words [12]: significantly decreased ROS signal; change of intracellular ROS in words [13]: significantly increased ROS production
Cc1c(C)c2c(c(C)c1O)CC[C@@](C)(CCC[C@H](C)CCC[C@H](C)CCCC(C)C)O2 [α‐Tocopherol, α‐tocopherol, reference compound]	–	–	–	–	0.70	0.68 curcumin equivalent per μM	–	–	–	–	–	–	–	–	–	–	–	–	–	–	–
Cc1c(C)c2c(c(C)c1O)CCC(C)(C(=O)O)O2 (centres unmarked) [Trolox, reference compound]	–	–	–	–	–	1.00 curcumin equivalent per μM	–	–	–	–	–	–	–	–	–	–	–	–	–	–	–
COc1cc(/C=C/C(=O)/C=C(O)/C=C/c2cccc3cnccc23)ccc1O [3 e, (1E,4Z,6E)‐5‐Hydroxy‐1‐(4‐hydroxy‐3‐methoxyphenyl)‐7‐(isoquinolin‐5‐yl)hepta‐1,4,6‐triene‐3‐one]	1.1 ± 0.2 (≈ 0.411 µg/mL)	1.4 ± 0.2 (≈ 0.523 µg/mL)	7.3 ± 0.3	17.7 ± 3	0.21	0.20 curcumin equivalent per μM	4.7 ± 0.2	1.3 ± 0.5	6.9 ± 0.3	5.2 ± 0.2	10.7 ± 1.6	16.2 ± 0.6	103 ± 5.1	96.7 ± 4.3	80.6 ± 4.8	67.6 ± 5.1	92.8 ± 11.9	72.7 ± 5.1	96.3 ± 4.3	120 ± 4.4	change of intracellular ROS in words [13]: significantly decreased ROS production
CC(=O)N[C@@H](CS)C(=O)O [NAC, N‐acetyl‐L‐cysteine, reference compound]	–	–	–	–	–	–	–	–	–	–	–	–	77.1 ± 7.8	63.1 ± 4.3	82.7 ± 3.4	75.3 ± 3.3	83.7 ± 6.2	83.5 ± 5.1	84.2 ± 4.8	76.6 ± 8.3	change of intracellular ROS in words [11]: significant decrease in ROS generation; change of intracellular ROS in words [12]: significant decrease in ROS generation; change of intracellular ROS in words [13]: significant decrease in ROS generation; change of intracellular ROS in words ([14]; EA.hy926, vs untreated control, 10 and 1 μM): significant decrease in ROS generation
O=C1O[C@H]([C@@H](O)CO)C(O)=C1O [Ascorbic acid, ascorbic acid, reference compound]	–	–	–	–	0.60	0.57 curcumin equivalent per μM	–	–	–	–	–	–	–	–	–	–	–	–	–	–	–

Continued, in another order:

solubility at 90 min [1] [µM]	solubility at 24 h [1] [µM]	IC50 [7] [µM]	IC50 [9] [µM]	Compound	FRAP (Trolox equivalent per μM) [2] [Trolox equivalent per μM]	FRAP (curcumin equivalent per μM) [2]	IC50 [3] [µM]	IC50 [4] [µM]	IC50 [5] [µM]	IC50 [6] [µM]	IC50 [8] [µM]	IC50 [10] [µM]	activity at 1 µM [11] [%]	activity at 10 µM [11] [%]	activity at 1 µM [12] [%]	activity at 10 µM [12] [%]	activity at 1 µM [13] [%]	activity at 10 µM [13] [%]	activity at 1 µM [14] [%]	activity at 10 µM [14] [%]	also measured
5.3 ± 0.1 (≈ 1.68 µg/mL)	5.4 ± 0.1 (≈ 1.71 µg/mL)	10.2 ± 0.4	10.3 ± 0.1	O=C(/C=C(O)/C=C/c1cccnc1)/C=C/c1c[nH]c2ccccc12 [3 h, (1E,4Z,6E)‐5‐Hydroxy‐1‐(1H‐indol‐3‐yl)‐7‐(pyridin‐3‐yl)hepta‐1,4,6‐trien‐3‐one]	0.13	0.12 curcumin equivalent per μM	5 ± 0.3	6.4 ± 0.8	6.7 ± 0.4	6.2 ± 0.3	34.6 ± 0.8	2.9 ± 0.1	115 ± 4.5	112 ± 4.9	82.3 ± 1.5	95.6 ± 4.2	111 ± 3.2	128 ± 8.2	97.9 ± 9.8	107 ± 5.3	change of intracellular ROS in words [11]: significantly increased ROS production
1.27 (≈ 0.408 µg/mL)	1.25 (≈ 0.402 µg/mL)	10.8 ± 1.6	5.7 ± 0.2	O=C(/C=C(O)/C=C/c1cccs1)/C=C/c1c[nH]c2ccccc12 [3 m, (1E,4Z,6E)‐5‐Hydroxy‐1‐(1H‐indol‐3‐yl)‐7‐(thiophen‐2‐yl)hepta‐1,4,6‐trien‐3‐one]	0.10	0.09 curcumin equivalent per μM	4.7 ± 0.2	6.9	0.5 ± 0.3	4.4 ± 0.4	4.8 ± 0.3	8.6 ± 0.5	318 ± 13.2	424 ± 28.4	247 ± 15.5	337 ± 22	238 ± 5.5	295 ± 11.1	344 ± 7.1	322 ± 9.6	–
7.6 ± 0.9 (≈ 2.75 µg/mL)	13.2 ± 0.3 (≈ 4.77 µg/mL)	13.5 ± 1.1	37.9 ± 1.8	COc1cc(/C=C/C(=O)/C=C(O)/C=C/c2c[nH]c3ccccc23)ccc1O [3 g, (1E,4Z,6E)‐5‐Hydroxy‐1‐(4‐hydroxy‐3‐methoxyphenyl)‐7‐(1H‐indol‐3‐yl)hepta‐1,4,6‐trien‐3‐one]	0.44	0.42 curcumin equivalent per μM	19.5 ± 0.6	12.9 ± 0.9	5.8 ± 0.3	19 ± 0.4	40.5 ± 4.3	45.1 ± 2.6	111 ± 14.5	104 ± 12	85.7 ± 1.3	90.4 ± 5.1	102 ± 11.3	111 ± 3.1	129 ± 9.2	92.7 ± 6.1	–
8.8 ± 0.4 (≈ 2.81 µg/mL)	7.7 ± 0.7 (≈ 2.46 µg/mL)	> 75	18.7 ± 1.2	COc1cc(/C=C/c2cc(/C=C/c3cccnc3)[nH]n2)ccc1O [4 a, 2‐Methoxy‐4‐{(E)‐2‐[5‐((E)‐2‐(pyridin‐3‐yl)vinyl)‐1H‐pyrazol‐3‐yl]vinyl}phenol]	0.57	0.55 curcumin equivalent per μM	11.2 ± 0.1	> 75	53.7 ± 6.1	18.5 ± 1.3	24 ± 1.6	60.7 ± 0.7	88.4 ± 6.3	83.1 ± 5.5	61.3 ± 6.9	84.8 ± 3.8	79.1 ± 8.8	86.7 ± 2	–	97.3 ± 7.3	antioxidant activity in words, FRAP [2]: comparable to ascorbic acid; change of intracellular ROS in words [12]: significantly decreased ROS signal; change of intracellular ROS in words [13]: significantly decreased ROS production
12.2 ± 0.3 (≈ 3.71 µg/mL)	12 ± 0.7 (≈ 3.65 µg/mL)	9.8 ± 0.3	10.1 ± 0.5	O=C(/C=C(O)/C=C/c1ccc[nH]1)/C=C/c1c[nH]c2ccccc12 [3 l, (1E,4Z,6E)‐5‐Hydroxy‐1‐(1H‐indol‐3‐yl)‐7‐(1H‐pyrrol‐2‐yl)hepta‐1,4,6‐trien‐3‐one]	0.29	0.27 curcumin equivalent per μM	16.5 ± 0.4	10.5 ± 0.1	6.5 ± 0.2	3.3 ± 0.1	10 ± 0.1	4.2 ± 0.3	600 ± 61.8	998 ± 60.2	152 ± 8.8	558 ± 96.3	410 ± 31.9	767.2 ± 4.1	438 ± 46.1	826 ± 22.7	–
